{"source": "paper PMC8978309", "about": "(Materials Advances, 2022)", "key": {"[1]": {"assay": "AlamarBlue cytotoxicity assay, MDA-MB-231", "format": "cell-based, human", "conditions": "human, MDA-MB-231 cells", "in_short": "(§1)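 MDA-MB-231 cells grown in DMEM with 1% Pen-Strep and 10% FBS at 37 °C, 5% CO2. Seeded at 2.5 × 10^5 cell per mL, then preincubated 24 h. […] Read-out: 10% AlamarBlue in PBS, 4 h, fluorescence ex 560/em 590 nm, normalised to medium control (100%). IC50 by nonlinear regression; triplicates, mean, SD, %CV.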"}, "[2]": {"system": "human breast cancer MDA-MB-231 cell line", "assay": "AlamarBlue cytotoxicity assay, MDA-MB-231", "format": "cell-based", "conditions": "for IC50: Homo sapiens; for relative cell live (%RCL): MDA-MB-231, 15 μM", "in_short": "as §1"}, "[3]": {"system": "normal osteoblast-like hFOB 1.19 cell line", "assay": "AlamarBlue cytotoxicity assay, hFOB 1.19", "format": "cell-based, human", "conditions": "for IC50: Homo sapiens", "in_short": "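hFOB 1.19 osteoblast-like cells grown in 1:1 DMEM:F-12 with 0.3 mg mL−1 G418 and 10% FBS at 34 °C, 5% CO2. Seeded at 2.5 × 10^5 cell per mL, then preincubated 24 h at 34 °C. Exposed 24, 48 or 72 h to two-fold dilutions (0–200 μM), or to 1.9–15 μM. Read-out: 10% AlamarBlue, 4 h, fluorescence 560/590 nm, relative to medium control. IC50 by nonlinear regression; triplicates.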"}, "[4]": {"assay": "Dissolution profile in FaSSGF", "format": "physicochemical", "conditions": "FaSSGF pH 1.60, 37 °C", "in_short": "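Test compound stirred in 100 mL fasted-state simulated gastric fluid (HCl/NaCl, pH 1.60) at 37 °C and 150 rpm for 36 h. Dissolved drug quantified directly by UV absorbance at 208 nm (400–200 nm scan) against a reagent blank.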"}, "Hydroxyapatite": {"assay": "Hydroxyapatite", "format": "binding", "conditions": "PBS pH 7.40, 37 °C", "in_short": "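20 mg synthetic hydroxyapatite incubated with 3 mL test compound in PBS (0.5 mg mL−1) at 37 °C for 0–11 d. Controls were compound alone and HA alone in PBS. Supernatant collected daily and centrifuged (1500 rpm, 8 min). Bound fraction derived from the fall in supernatant absorbance at 208 nm. Experimental groups done in duplicate.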"}, "[5]": {"conditions": "cited from earlier work"}, "[6]": {"assay": "Dissolution profile in PBS", "format": "physicochemical", "conditions": "PBS pH 7.40, 37 °C", "in_short": "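Powdered test compound dissolved in 100 mL PBS (pH 7.40) at 37 °C with constant stirring at 150 rpm for 48 h. Release followed by UV absorbance at 208 nm (scan 400–200 nm) against a reagent blank.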"}}, "data": [{"smiles": "O=P(O)(O)C(O)(Cn1ccnc1)P(=O)(O)O", "note": "[ZOLE, zoledronate]", "values": [{"measurement": "viability at 1.9 µM", "setting": "[1]", "value": "~100", "unit": "%"}, {"measurement": "IC50", "setting": "[2]; MDA-MB-231, 24 h", "value": "> 200", "unit": "µM"}, {"measurement": "IC50", "setting": "[2]; MDA-MB-231, 48 h", "value": "> 200", "unit": "µM"}, {"measurement": "IC50", "setting": "[2]; MDA-MB-231, 72 h", "value": "35 ± 4", "unit": "µM"}, {"measurement": "%RCL", "setting": "[2]; MDA-MB-231, 3.8 μM, time not stated (Fig. 9b)", "value": "~100", "unit": "%"}, {"measurement": "relative cell live (%RCL)", "setting": "[2]; 48 h", "value": "80 ± 2", "unit": "%"}, {"measurement": "relative cell live (%RCL)", "setting": "[2]; 72 h", "value": "58 ± 2", "unit": "%"}, {"measurement": "IC50", "setting": "[3]; 24 h", "value": "> 200", "unit": "µM"}, {"measurement": "IC50", "setting": "[3]; 48 h", "value": "86 ± 3", "unit": "µM"}, {"measurement": "IC50", "setting": "[3]; 72 h", "value": "49 ± 4", "unit": "µM"}, {"measurement": "cell death (cell viability result in words)", "setting": "[3]; hFOB 1.19, 3.8–15 μM, after 24, 48, and 72 h", "value": "no significant cell death"}, {"measurement": "time to reach maximum dissolution / equilibrium solubility", "setting": "[4]", "value": 3, "unit": "h"}, {"measurement": "time to reach maximum binding to HA", "setting": "Hydroxyapatite", "value": 8, "unit": "days"}, {"measurement": "maximum binding to HA", "setting": "Hydroxyapatite; 0–11 d", "value": 82, "unit": "%"}, {"measurement": "binding to HA", "setting": "Hydroxyapatite; in 1 d", "value": 15, "unit": "%"}, {"measurement": "bioavailability", "setting": "[5]", "value": "< 1", "unit": "%"}, {"measurement": "maximum plasma concentration", "setting": "[5]", "value": 1, "unit": "µM"}, {"measurement": "time to reach maximum dissolution / equilibrium solubility", "setting": "[6]", "value": 30, "unit": "min"}, {"measurement": "dissolution (ZOLE content released, maximum reached)", "setting": "[6]; 150 rpm", "value": 100, "unit": "%"}]}]}
